Screening results deposited in PubChem BioAssay by several laboratories.
APP 5'UTR act: activates APP 5'UTR luciferase reporter. SH-SY5Y APP 5'UTR luciferase reporter, luminescence; zero percent = DMSO vehicle wells. activation, % at 2 µM. 190,000 tested, 1% active. AID 1276;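 active = activation above a set limit, based on mean plus 3 SD of controls, cut at about 140% in these data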
STAT1 act: STAT1 signaling activation; 200,000 tested, 2.6% active; AID 932; activation (% of control), % at 5.5 µM; NIH 3T3 STAT1-luciferase reporter, IFN-gamma, luminescence; 100% = IFN-gamma alone, no compound;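 active = activation above the screen-wide mean activation plus 3 SD, cut at about 130% in these data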;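 note: raw ratio to IFN-gamma control signal so 100% means no change and 0% no light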
STAT3 blocker: STAT3 signaling inhibition; U3A cells, IL-6 STAT3-luciferase reporter, luminescence; host cell line lacks STAT1; inhibition, % at 5.5 µM; 190,000 tested, 0.89% active; AID 862;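 active = inhibition above the mean inhibition across all screened compounds plus 3 SD, cut at about 44% in these data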;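 note: 0% = DMSO only wells and 100% = 100 µM nifuroxazide control wells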
NF-kB expr up: NF-kB expression increase, human neuronal cells; fold change at 12.5 µM; 190,000 tested, 1.6% active; NF-kB reporter expression; hits give high values; in the data active = fold change above about 3.3
STAT1 blocker: STAT1 signaling inhibition; inhibition, % at 5.5 µM; 200,000 tested, 0.35% active; NIH 3T3 STAT1-luciferase reporter, IFN-gamma, luminescence;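 active = inhibition above a set limit, the mean inhibition across all tested compounds plus 3 SD, cut at about 34% in these data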;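 note: 0% = IFN-gamma with DMSO and 100% = IFN-gamma with 300 µM nifuroxazide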
STAT3 activator: increases IL-6 driven STAT3 reporter signal; 190,000 tested, 0.91% active; AID 871; activation (% of control), % at 5.6 µM; U3A cells, IL-6 STAT3-luciferase reporter, luminescence; 100% = signal with IL-6 EC80 alone;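 active = activation above the screen-wide mean of compound activation plus 3 SD, cut at about 130% in these data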;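 note: 0% = background luminescence of wells with medium and substrate only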
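Test system: human U3A cells carrying STAT3-luciferase construct; control set: IL-6-only wells as 100% reference; timing: compound pre-incubation 1 h before IL-6, then 6 h stimulation at 37 °C; also added: IL-6 stimulus at 33 ng/mL final; evaluation: % activation versus median of IL-6-stimulated wells; detection: reporter luminescence signal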
* = called active by the depositor; . = no result shown. Most compounds without a hit are left out; they make up all but 4.9% or so of the library.

SMILES	APP 5'UTR act	STAT1 act	STAT3 blocker	NF-kB expr up	STAT1 blocker	STAT3 activator
CCSc1nnc(Nc2ccc(C)cc2)s1	70.1	142.6*	1.7	3.42*	-46.7	102.6
CC(=O)Nc1cc2nn(-c3ccccc3)nc2cc1Cl	53.4	131.4*	15.4	5.31*	-34.0	89.5
c1ccc(Oc2cccc(OCCCCSc3ncccn3)c2)cc1	-21.5	101.0	4.5	0.97	-1.1	97.6
CC1CCCN(c2ccc(C(=O)NCc3ccccc3)cn2)C1 (centres undefined)	-11.4	136.9*	1.8	2.01	-40.3	100.4
Cc1cc(C)c(C#N)c(OCC(=O)c2ccc(Br)cc2)n1	-0.5	100.0	-6.4	0.85	0.0	108.0
CC(C)c1ccc(/C=N/Nc2ccc(C(=O)O)cc2)cc1	14.6	42.6	83.7*	1.15	64.6*	28.8
O=C(c1ccccc1)N1CCN(c2ncnc3sc4c(c23)CCC4)CC1	15.6	86.0	35.5	0.48	15.3	72.0
CCCNC(=O)Nc1ccc(C(F)(F)F)cc1	17.4	108.4	4.1	1.28	-11.7	101.4
Cc1[nH]c2ccccc2c1N=Nc1cccc(C(=O)O)c1	82.6	146.8*	-9.4	4.13*	-52.3	108.5
Cc1ccc2c(c1)-c1c(cnn1CC(=O)Nc1ccccc1N1CCN(C)CC1)CO2	-4.8	107.2	-4.9	0.86	-6.7	104.2
COc1cccc(NC(=O)/C=C/c2ccco2)c1	73.5	127.7	-9.5	3.72*	-28.9	108.3
Cc1ccc(NS(=O)(=O)c2ccc(Br)s2)cc1S(=O)(=O)N1CCOCC1	9.1	106.5	7.6	1.39	-9.3	98.8
CN(C(=O)c1cc2sccc2n1C)C1CCCCC1	80.6	141.6*	3.3	2.7	-45.6	100.8
CCOC(=O)c1cnn2c(C)cc(-c3ccc(F)cc3)nc12	81.9	145.5*	2.9	2.96	-49.9	102.0
CC(C)Nc1ncnc2c1cnn2-c1ccccc1	118.6	135.6*	28.0	4.04*	-39.8	81.0
Nc1ccc2nc(-c3ccccc3)sc2c1	107.8	61.1	63.8*	2.14	42.4*	46.4
COc1ccc(CNc2nc3ccccc3n2C)c(OC)c1	119.8	107.5	7.5	3.43*	-9.8	97.3
Cc1nn(C(=O)c2ccc3c(c2)OCO3)c(N)c1-c1ccccc1	11.7	124.2	5.8	1.64	-27.0	99.5
O=C(NCC(=O)N1CC(O)CC1C(=O)N1CCCC1C(=O)OCc1ccccc1)OCc1ccccc1 (centres undefined)	-43.0	97.9	6.5	0.86	2.0	101.0
C[C@@H](C(=O)N1CCN(C(=O)OC(C)(C)C)CC1)n1cc(CCC(=O)O)nn1	1.7	95.0	.	1.16	6.8	.
Cc1cccc2c1OCC/C2=N\NC(=O)COc1ccccc1Cl	5.8	129.9*	15.8	1.98	-33.4	88.7
N/C(=N\OC(=O)/C=C/c1ccccc1Cl)c1ccncc1	235.3*	113.4	16.4	3.8*	-16.9	90.9
Cc1oc(=O)c(NC(=O)c2cccc(Cl)c2)cc1C(=O)c1ccccc1	6.1	113.9	6.9	2.02	-15.4	102.8
O=C(CSc1ncn(-c2ccccc2)n1)c1cccs1	102.0	129.1*	15.4	3.51*	-31.6	89.5
CC(=O)c1c(C)[nH]c(C(=O)Nc2nccs2)c1C	57.9	132.9*	2.2	2.58	-38.3	106.0
SMILES	APP 5'UTR act	STAT1 act	STAT3 blocker	NF-kB expr up	STAT1 blocker	STAT3 activator
COCCCN=C1NN=C(c2cc(C)n(-c3ccccc3F)c2C)CS1	186.8*	58.1	51.5*	1.78	44.8*	58.0
Cc1cc(C(=O)Nc2ccc3c(c2)OCCO3)c(C)o1	132.2	130.3*	5.0	4.63*	-33.2	99.4
O=C(CN1C(=O)c2ccccc2S1(=O)=O)c1ccccc1	-3.3	43.8	65.3*	0.15	61.7*	50.0
CC1(C)Cc2c(sc(NC(=O)c3ccc(Br)o3)c2C#N)CO1	88.2	132.8*	-3.1	3	-35.5	106.0
COc1ccc(C(CNC(=O)c2ccccc2SC)N(C)C)cc1 (centres undefined)	-16.6	105.6	11.3	1.31	-7.5	96.8
O=C(CCCSc1nnnn1-c1ccccc1)c1ccc(F)cc1	13.9	100.0	13.9	1.21	0.0	92.6
COc1ccc(OC)c(NC(=O)Cn2c(CCC(=O)O)ccc2-c2ccccc2)c1	-10.5	104.8	-36.8	0.86	-5.3	133.6*
O=C(N/C=C/n1cnc2cc(C(F)(F)F)ccc21)c1ccccc1	8.2	94.5	3.2	1.04	6.5	97.9
CCOC(=O)c1csc(NNC=O)n1	-4.5	100.2	0.0	1.29	-0.2	100.1
O=c1cc(-c2ccccc2)nc2nc(-c3ccccc3)[nH]n12	9.6	155.5*	-66.6	1.84	-60.7	158.5*
O=C(Nc1ccccc1)N1CCCC2CCCCC21 (centres undefined)	32.2	131.4*	3.4	1.97	-34.5	101.4
Cc1oncc1-c1csc(-c2ccccc2Cl)n1	21.8	143.0*	14.8	1.28	-46.3	94.6
COc1ccc([N+](=O)[O-])cc1N(CC(=O)NCCCOC(C)C)S(C)(=O)=O	-20.9	101.1	5.4	1.33	-3.4	100.8
S=C(Nc1ccc2nsnc2c1)N1CCCCC1	64.9	132.2*	1.8	2.65	-36.1	96.7
COc1ccccc1N1CCN(C(=O)c2ccc(Cn3c(=S)[nH]c4cc5c(cc4c3=O)OCO5)cc2)CC1	-7.6	105.5	-1.8	1.05	-6.5	103.4
CCCc1[nH]n(-c2ccc(F)cc2)c(=O)c1C=Nc1ccc(C)cc1	-12.8	103.4	2.9	0.88	-3.5	96.4
C=CCSc1n[nH]c(-c2ccc(OCCC)cc2)n1	103.4	149.8*	3.9	3.84*	-50.8	98.6
CC(=O)CSc1ncnc2c1cnn2-c1ccccc1	120.1	123.2	38.1	7.19*	-27.5	70.7
CCN(CC)C(=O)COc1ccc2oc(-c3ccco3)cc(=O)c2c1	21.3	117.8	16.8	1.35	-20.6	94.6
CCN(CC(=O)Nc1ccc2c(c1)OCCO2)C(=O)/C=C/c1ccccc1	-9.4	109.1	-11.9	1.55	-11.4	111.4
COc1cc(/C=N\NC(=O)c2ccc(=O)[nH]n2)cc(OC)c1OC	-10.2	91.9	-15.8	3.55*	9.0	124.0
O=C(O)c1ccc2oc(SCC(=O)N3CCCCC3)nc2c1	51.2	136.7*	-20.0	1.84	-39.7	120.1
COc1ccc(C(=O)COC(=O)c2cccnc2Cl)c(OC)c1	50.3	141.2*	1.0	1.83	-47.1	102.3
CC(C)(C)c1ccc(C(=O)NCc2ccccc2)cc1	57.7	119.2	-12.2	2.4	-23.0	113.6
O=C(Nc1ccccc1)C1=C[C@@H](c2ccc(Br)cc2)C[C@@H](OCCCCO)O1	20.6	129.1*	.	1.46	-29.5	.
O=C(CC1CS(=O)(=O)CC1CC(=O)Nc1ccc2c(c1)OCCO2)Nc1ccc2c(c1)OCCO2 (centres undefined)	51.5	85.5	40.0	0.62	13.7	68.1
Cc1ccc(Nc2cc(-n3nc(C)cc3C)ncn2)c(C)c1	0.9	90.3	21.1	1.29	10.9	87.1
Cc1cc(C)n2nc3ccccc3c2n1	-9.2	102.3	-18.7	1.46	-2.5	120.3
